Consider 28 compounds from the M2OR odorant receptor database.

Structures are written as SMILES.
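Note: active if original authors judged signal statistically different from baseline.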

This experiment deals with T1, OR2C1 (Homo sapiens) (UniProt O95371).
T1 sequence (whole entry): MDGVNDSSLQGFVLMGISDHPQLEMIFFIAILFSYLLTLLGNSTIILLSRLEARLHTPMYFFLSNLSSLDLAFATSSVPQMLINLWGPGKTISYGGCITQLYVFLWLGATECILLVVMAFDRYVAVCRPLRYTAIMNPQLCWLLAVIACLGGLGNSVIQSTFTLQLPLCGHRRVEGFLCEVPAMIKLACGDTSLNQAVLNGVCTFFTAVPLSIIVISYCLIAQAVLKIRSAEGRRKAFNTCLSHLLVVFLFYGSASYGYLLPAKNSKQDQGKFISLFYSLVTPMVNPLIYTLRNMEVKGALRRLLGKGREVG
To be noted: stereoisomer not certain. Summed up:
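Whether a receptor–molecule pair is responsive (active) rests on the original authors' judgment that its measured signal was statistically different from baseline. Pairs without that judgment are non-responsive (inactive). Sources used varied assay methods, commonly transient luciferase assays in mammalian cell lines.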
Take `CCOC(=O)C(C)C`: the “odorant receptor agonist call” value was “inactive”.

For the compound `CCCCCC(=O)CC`, the “odorant receptor agonist call” value was “inactive”. Next, `CCCCCCCCCC(=O)[O-].[H+]`: “inactive”. As to `CCCCCC=O`, the “odorant receptor agonist call” value was “inactive”. Turning to `CC(=O)Oc1ccccc1`, the “odorant receptor agonist call” value was “inactive”. For `CC(=O)OCC=C(C)C`, the “odorant receptor agonist call” value is “inactive”.

For `CCCCCCOC(C)=O`, the “odorant receptor agonist call” value is “inactive”. Next, `COc1cc(C(=O)O)ccc1O`: “inactive”.

For `O=C1Cc2ccccc2O1`, the “odorant receptor agonist call” value is “inactive”. Next, `CCCCCCO`: “inactive”; `CC(C)=CCCC(C)CCO` (stereo not drawn): “inactive”; `CCCCCC1=C(C)CCC1=O`: “inactive”.

For the compound `CC12CCC(CC1=O)C2(C)C` (stereo not drawn), the “odorant receptor agonist call” value is “inactive”. Next, `CCCCCOC(=O)CCCCC`: “inactive”. In the case of `CCCCCCCCO` it was “inactive”; in that of `CCCCCCC(C)=O`, “inactive”. Next, `CCCC(=O)C(C)=O`: “inactive”. Regarding `CCCCCCCC(=O)[O-].[H+]`, the “odorant receptor agonist call” value is “inactive”. Consider `CCCCCCCCS`, for which the “odorant receptor agonist call” value is “active”. Next, `CCCCCCC(=O)[O-].[H+]`: “inactive”; `CCCCCCCCC(=O)O`: “inactive”. Regarding `CCCCOC=O`, the “odorant receptor agonist call” value was “inactive”. Next, `CCCC(C)=O`: “inactive”. As to `C=C(C)C1CCC(C)C(=O)C1` (stereo not drawn), the “odorant receptor agonist call” value is “inactive”.

Take `CCC(=O)C(=O)CC`: the “odorant receptor agonist call” value is “inactive”. As to `c1ccccc1`, the “odorant receptor agonist call” value was “inactive”. Regarding `CCCCCCCO`, the “odorant receptor agonist call” value was “inactive”.

For the compound `O=C(c1ccccc1)c1ccccc1`, the “odorant receptor agonist call” value was “inactive”.
